Here are results for 20 compounds from ChEMBL document CHEMBL1148816, “Heterotricyclic himbacine analogs as potent, orally active thrombin receptor (protease activated receptor-1) antagonists” (J Med Chem, 2007).

pIC50: −log10 of the molar value.

This assay addresses T1, Proteinase-activated receptor 1 (Homo sapiens, UniProt P25116).
T1 sequence (P25116 whole entry): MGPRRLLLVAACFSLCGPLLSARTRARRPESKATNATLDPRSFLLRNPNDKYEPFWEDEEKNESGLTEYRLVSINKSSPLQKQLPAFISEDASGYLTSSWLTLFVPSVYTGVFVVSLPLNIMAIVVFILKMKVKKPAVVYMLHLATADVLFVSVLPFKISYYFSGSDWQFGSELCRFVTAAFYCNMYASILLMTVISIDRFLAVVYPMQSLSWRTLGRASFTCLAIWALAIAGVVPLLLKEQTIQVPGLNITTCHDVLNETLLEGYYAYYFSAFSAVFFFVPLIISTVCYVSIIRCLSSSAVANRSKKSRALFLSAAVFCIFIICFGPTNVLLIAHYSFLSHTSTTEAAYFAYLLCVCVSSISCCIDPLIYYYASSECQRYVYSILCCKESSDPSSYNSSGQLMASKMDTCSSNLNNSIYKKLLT
Put plainly: Displacement of [3H]haTRAP from PAR1 in human platelet membrane. In kind it is cell membranes. In a few lines:
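Membranes from human platelets as the PAR-1 source, with tritiated high-affinity thrombin receptor activating peptide ([3H]haTRAP) as radioligand; IC50 reported ± SEM, n = 2.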
As usually defined, the pIC50 is −log10 of the IC50, conventionally taken in molar units. Compound `C[C@H]1OC(=O)[C@@H]2C[C@@H]3C[S+]([O-])CC[C@H]3[C@H](/C=C/c3ccc(-c4cccc(C(F)(F)F)c4)cn3)[C@H]12` (stereo in doubt) had a pIC50 of 7.10. The value for `CC(C)C(=O)N1CC[C@@H]2[C@H](C[C@H]3C(=O)O[C@H](C)[C@H]3[C@H]2/C=C/c2ccc(-c3cccc(C(F)(F)F)c3)cn2)C1` was 6.95. Consider `C[C@H]1OC(=O)[C@@H]2C[C@@H]3C[S+]([O-])CC[C@H]3[C@H](/C=C/c3ccc(-c4cccc(C(F)(F)F)c4)cn3)[C@H]12` (single isomer, unassigned; isomer 2), for which the pIC50 was 6.43.

`C[C@H]1OC(=O)[C@@H]2C[C@@H]3COCC[C@H]3[C@H](/C=C/c3ccc(-c4cccc(Cl)c4Cl)cn3)[C@H]12` had a pIC50 of 7.68. The value for `C[C@H]1OC(=O)[C@@H]2C[C@@H]3CN(C(N)=O)CC[C@H]3[C@H](/C=C/c3ccc(-c4cccc(F)c4)cn3)[C@H]12` was 5.96; that for `CCOC(=O)N1CCC[C@H]2[C@H](/C=C/c3ccc(-c4cccc(C#N)c4)cn3)[C@@H]3[C@@H](C)OC(=O)[C@@H]3C[C@@H]21` was 6.53; that for `C[C@H]1OC(=O)[C@@H]2C[C@@H]3CNCC[C@H]3[C@H](/C=C/c3ccc(-c4cccc(C(F)(F)F)c4)cn3)[C@H]12` was 6.22. The value for `CCOC(=O)N1CCC[C@H]2[C@H](/C=C/c3ccc(-c4ccccc4C)cn3)[C@@H]3[C@@H](C)OC(=O)[C@@H]3C[C@@H]21` was 6.22; that for `CCOC(=O)N1CC[C@@H]2[C@H](C[C@H]3C(=O)O[C@H](C)[C@H]3[C@H]2/C=C/c2ccc(-c3cccc(C(F)(F)F)c3)cn2)C1` was 7.96; that for `CCCS(=O)(=O)N1CC[C@@H]2[C@H](C[C@H]3C(=O)O[C@H](C)[C@H]3[C@H]2/C=C/c2ccc(-c3cccc(F)c3)cn2)C1` was 7.00. Consider `C[C@H]1OC(=O)[C@@H]2C[C@@H]3CN(C(=O)OCc4ccccc4)CC[C@H]3[C@H](/C=C/c3ccc(-c4cccc(C(F)(F)F)c4)cn3)[C@H]12`, for which the pIC50 is 7.60. With `C[C@H]1OC(=O)[C@@H]2C[C@@H]3CN(C(=O)C4CC4)CC[C@H]3[C@H](/C=C/c3ccc(-c4cccc(C(F)(F)F)c4)cn3)[C@H]12`, the pIC50 is 7.43. The value for `C[C@H]1OC(=O)[C@@H]2C[C@@H]3COCC[C@H]3[C@H](/C=C/c3ccc(-c4cccc(Cl)c4)cn3)[C@H]12` was 7.72; that for `C[C@H]1OC(=O)[C@@H]2C[C@@H]3CSCC[C@H]3[C@H](/C=C/c3ccc(-c4cccc(C(F)(F)F)c4)cn3)[C@H]12` was 7.66; that for `CCOC(=O)N1CCC[C@H]2[C@H](/C=C/c3ccc(-c4ccccc4F)cn3)[C@@H]3[C@@H](C)OC(=O)[C@@H]3C[C@@H]21` was 6.82.

`CCOC(=O)N1CCC[C@H]2[C@H](/C=C/c3ccc(-c4cccc(F)c4)cn3)[C@@H]3[C@@H](C)OC(=O)[C@@H]3C[C@@H]21` showed a pIC50 of 6.65.

In turn, `C[C@H]1OC(=O)[C@@H]2C[C@@H]3CN(C)CC[C@H]3[C@H](/C=C/c3ccc(-c4cccc(C(F)(F)F)c4)cn3)[C@H]12` had a pIC50 of 6.12.

For `CC(=O)N1CC[C@@H]2[C@H](C[C@H]3C(=O)O[C@H](C)[C@H]3[C@H]2/C=C/c2ccc(-c3cccc(C(F)(F)F)c3)cn2)C1`, the pIC50 is 6.26. In turn, `C[C@H]1OC(=O)[C@@H]2C[C@@H]3CS(=O)(=O)CC[C@H]3[C@H](/C=C/c3ccc(-c4cccc(C(F)(F)F)c4)cn3)[C@H]12` showed a pIC50 of 6.70. Regarding `C[C@H]1OC(=O)[C@@H]2C[C@@H]3COCC[C@H]3[C@H](/C=C/c3ccc(-c4ccccc4Cl)cn3)[C@H]12`, the pIC50 is 7.89.
